# Experimental data published in ChEMBL document CHEMBL1153868, “Novel 8-deaza-5,6,7,8-tetrahydroaminopterin derivatives as dihydrofolate inhibitor: design, synthesis and antifolate activity” (Eur J Med Chem, 2009).
# Assays:
# HeLa = experiment: Cytotoxicity against human HeLa cells after 48 hrs; assay type: functional, cell-based
# Method in brief: (§1)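 Exponentially growing cells maintained in supplemented RPMI-1640 medium. Exposed to a range of compound concentrations for 48 h. Growth inhibition measured by MTT and SRB assays. IC50 reported as the mean of three independent experiments.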
# Dihydrofolate reductase = target: T1, Dihydrofolate reductase (Homo sapiens, UniProt P00374); experiment: Inhibition of human recombinant DHFR by spectrophotometry
# T1 sequence (P00374 whole entry): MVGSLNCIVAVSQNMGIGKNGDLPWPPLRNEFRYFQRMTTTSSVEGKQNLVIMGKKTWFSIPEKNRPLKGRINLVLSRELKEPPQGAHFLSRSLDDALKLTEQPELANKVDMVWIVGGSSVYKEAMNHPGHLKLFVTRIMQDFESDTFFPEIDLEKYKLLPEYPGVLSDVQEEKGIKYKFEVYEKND
# HL-60 = experiment: Cytotoxicity against human HL60 cells after 48 hrs; assay type: functional, cell-based; details: HL-60, 48 h; method in brief: as §1
# BGC-823 = experiment: Cytotoxicity against human BGC823 cells after 48 hrs; assay type: functional, cell-based; details: BGC-823, 48 h; method in brief: as §1
# Bel-7402 = experiment: Cytotoxicity against human Bel7402 cells after 48 hrs; assay type: functional, cell-based; details: Bel-7402, 48 h; method in brief: as §1
SMILES,IC50 (HeLa),IC50 (Dihydrofolate reductase),IC50 (HL-60),IC50 (BGC-823),IC50 (Bel-7402)
Nc1nc(N)c2c(n1)CCC(CNc1ccc(C(=O)NC(CCC(=O)O)C(=O)O)cc1)N2 (centres undefined),960 nM,560 nM,900 nM,440 nM,87900 nM
C=CCN1c2c(N)nc(N)nc2CCC1CNc1ccc(C(=O)NC(CCC(=O)O)C(=O)O)cc1 (centres undefined),7850 nM,1410 nM,700 nM,5200 nM,42200 nM
C=CCN(CC1CCc2nc(N)nc(N)c2N1CC=C)c1ccc(C(=O)NC(CCC(=O)O)C(=O)O)cc1 (centres undefined),21700 nM,2150 nM,1420 nM,2430 nM,7100 nM
C=CCN1c2c(N)nc(N)nc2CCC1CNc1ccc(C(=O)NC(CCC(=O)O)C(=O)O)cc1Br (centres undefined),900 nM,2370 nM,570 nM,6590 nM,1200 nM
Nc1nc(N)c2c(n1)CCC(CNc1ccc(C(=O)NC(CCC(=O)O)C(=O)O)cc1Br)N2CC(Br)CBr (centres undefined),19400 nM,9340 nM,48800 nM,22600 nM,257000 nM
CN(Cc1cnc2nc(N)nc(N)c2n1)c1ccc(C(=O)N[C@@H](CCC(=O)O)C(=O)O)cc1 [METHOTREXATE],100 nM,–,210 nM,110 nM,82300 nM
